# RORa activator – activators of human nuclear receptor RORA; P35398; CHO-K1 Gal4-RORA LBD luciferase reporter, luminescence; percent increase over mock-subtracted basal signal; activation, % at 10 µM; hit rate 1.5% among 65,000; AID 560;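 active means activation above the mean of all tested compounds plus 3 SD, cut at about 49% in these data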;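 further: 0% = DMSO-treated RORA cells and 100% = added signal equal to DMSO minus mock-transfected cells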
# SF-1 act – activators of human nuclear receptor SF-1 | CHO-K1 Gal4-SF-1 LBD luciferase reporter; % increase over DMSO SF-1-specific signal | hit rate 1.9% among 65,000 | Q13285 | activation, % at 10 µM;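 active means activation above the mean activation of all tested compounds plus 3 SD, cut at about 50% in these data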
# Target sequence (Q13285 whole entry, looked up, the tested form may be a part): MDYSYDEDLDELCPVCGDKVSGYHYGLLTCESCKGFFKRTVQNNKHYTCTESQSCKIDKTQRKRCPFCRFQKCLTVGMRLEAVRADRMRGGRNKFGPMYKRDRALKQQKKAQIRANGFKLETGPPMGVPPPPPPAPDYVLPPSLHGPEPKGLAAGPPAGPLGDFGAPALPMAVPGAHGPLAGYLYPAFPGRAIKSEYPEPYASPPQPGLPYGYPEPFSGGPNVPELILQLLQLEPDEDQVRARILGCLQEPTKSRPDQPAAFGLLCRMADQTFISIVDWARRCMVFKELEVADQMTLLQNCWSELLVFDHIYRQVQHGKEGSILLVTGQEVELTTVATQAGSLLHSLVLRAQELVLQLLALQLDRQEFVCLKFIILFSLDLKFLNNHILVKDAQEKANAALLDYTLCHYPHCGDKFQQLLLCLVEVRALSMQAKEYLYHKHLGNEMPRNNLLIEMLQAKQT
#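 Test system: CHO-K1 cells with Gal4–hSF-1 LBD chimera plus Gal4-driven luciferase; Input: 4,000 cells/well; Compound: 10 µM only; Times: 20 h compound treatment, 37 °C; Measured by: steady-glow luciferase luminescence, read after 15 min reagent incubation; Measure: percent activation versus DMSO; Control set: DMSO and mock-transfected background; Replicates: one test per compound.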
# TNAP act DEA – activates human TNAP at intermediate phosphate acceptor concentration. activation factor at 20 µM. purified TNAP, CDP-star luminescence, 100 mM DEA, 30 min; hits give high values; scale: 0 levamisole-inhibited, 1 vehicle-only enzyme. 64,000 tested, under 10 active. AID 813;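 active means activation factor of at least 2 at 20 µM, relative to controls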
# MMP13 inh – inhibitors of human MMP13 | P45452 | MMP-13 fTHP FRET cleavage, Mca fluorescence | inhibition, % at 4 µM | hit rate 0.07% among 65,000;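 active means inhibition above the mean of compound-free control plate wells plus 3 SD, cut at about 14% in these data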;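 further: 0% = DMSO wells and 100% = wells with reference MMP-13 inhibitor after basal subtraction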
# MT1-MMP txn act – MT1-MMP promoter transcription activation; HT1080 MT1-MMP promoter luciferase reporter, luminescence, overnight; hits give high values; activation factor at 10 µM; hit rate 0.16% among 86,000; AID 750;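 active means activation factor of at least 2 for MT1-MMP transcription at 10 µM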
# An asterisk follows results filed as active; . = no result given. Sampled rows, rich in hits. Any-hit rate of the full collection: about 2.1%.
SMILES,RORa activator,SF-1 act,TNAP act DEA,MMP13 inh,MT1-MMP txn act
COc1cc(NC(=O)c2cc3nc(C)cc(C)n3n2)c(OC)cc1Cl,86*,58*,0.9,-4,1.1
Cc1ccccc1-c1nc2ccccc2[nH]1,.,.,.,.,2*
CCc1ccc2nc(NC(=O)c3cc(C)on3)sc2c1,69*,117*,0.9,4,1.3
CCCC(=O)Nc1nc2ccc(OCC)cc2s1,49*,50*,0.9,4,1.5
Cn1c(Cc2ccccc2)nnc1SCC(=O)c1ccc(Br)s1,7,19,0.8,2,1.2
O=C(Nc1cccc2ccccc12)c1cnccn1,15,63*,0.8,-2,1.6
Cc1nc2ccccc2c(=O)n1NC(=O)c1ccccc1Cl,-14,1,1,3,1.1
N#Cc1c(/N=C/c2cc(Br)cs2)sc2c1CCC2,.,.,.,.,2.2*
Nc1ccc2oc(CCc3ccccc3)nc2c1,144*,79*,0.8,1,1.4
O=C(CSCc1n[nH]c(=O)[nH]1)NCCOc1cccc(Oc2ccccc2)c1,-5,-7,1.1,15*,1.2
Cc1occc1C(=O)Nc1cc(C(C)(C)C)on1,64*,19,0.8,1,0.9
CCCCN(CCCC)CP(=O)(c1ccccc1)c1ccccc1,.,.,.,.,1.1
O=C(Nc1ccc(NC(=O)C2CC2)nc1)c1cccs1,18,52*,1,2,1.4
O=C(O)CCC(=O)N1CCN(c2ccc(C(=O)c3ccc(F)cc3)cc2)CC1,15,-11,0.9,6,1.1
O=c1oc(-c2ccc(Br)o2)nc2ccccc12,.,.,.,.,1.1
COc1ccccc1C1c2c(oc3ccc(Cl)cc3c2=O)C(=O)N1c1cc(C)on1 (configuration not stated),-24,16,0.9,7,1
COC(=O)c1c(NC(=O)c2ccoc2C)sc2c1CCC2,-4,-11,0.9,-8,1.2
CCOc1cc(CNn2nnnc2N)cc(Cl)c1OCC(=O)NC(C)(C)C,.,.,.,.,1
CCN(CC)C(=O)CCCOc1ccc(Cl)cc1Cl,54*,11,0.9,0,1.4
CCOc1ccc(OCC)c(NC(=O)C2CCCN2S(=O)(=O)c2cccc3cccnc23)c1 (configuration not stated),6,58*,0.8,-3,1
O=C(CC1CC2CCC1C2)OCC(=O)c1c[nH]c2ccccc12 (configuration not stated),.,.,.,.,1.6
c1ccc(Cn2ncc3c(NCc4ccco4)ncnc32)cc1,3,-13,0.9,5,1.2
Cc1ccc(-c2nnc(-c3ccc(Br)cc3)o2)o1,25,75*,0.9,-155,1.3
O=C(CSCc1cccc(F)c1)N1CCN(c2ccccc2)CC1,53*,31,0.9,-1,1.4
COCCN(C(=O)CNC(=O)c1ccco1)C(C(=O)NC1CCCC1)c1cccs1 (configuration not stated),.,.,.,.,1.2
SMILES,RORa activator,SF-1 act,TNAP act DEA,MMP13 inh,MT1-MMP txn act
C/C(N)=C(/C#N)C(=O)CSc1ccc2c(c1)OCCO2,-2,58*,0.9,-4,1.2
C=CCNc1ncnc2c1cnn2-c1ccc(Cl)cc1,28,50*,1,-7,1.6
CC(=O)c1cccc(NC(=O)c2cc3ccccn3n2)c1,28,30,0.9,6,1.1
COC(=O)[C@@]1(Cc2ccc(OC)cc2)[C@H]2c3cc(C(=O)N(C)C)n(CCN4CCNC4=O)c3C[C@H]2CN1C(=O)c1ccccc1,.,.,.,.,1.1
Cc1cc(NC(=O)c2ccc3c(c2)OCO3)no1,30,60*,0.9,7,1
O=C(Nc1ccc2c(c1)OCO2)c1cc(C2CC2)on1,60*,49,0.9,-9,1
CC(=O)Oc1ccc2cc(-c3nc4ccccc4n3C)c(=O)oc2c1,76*,65*,1,-293,1.5
COC(=O)c1ccc(C(/C=C/[C@@H](C)C(=O)NCc2ccccc2)NC(=O)OCc2ccccc2)cc1 (some centres not stated),.,.,.,.,1.2
Cc1cc(NC(=O)c2cc(C(C)C)on2)no1,4,9,1,-2,1.6
Cn1c(NC(=O)c2cccnc2)nc2ccccc21,52*,52*,1,4,1.8
O=C(Nc1nnc(CCc2ccccc2)s1)c1ccco1,54*,32,0.9,-3,1.3
CN(C)C(=O)c1c(NC(=O)c2ccco2)sc2c1CCCCC2,.,.,.,.,1.5
CC1=C(C(=O)OCC(Br)(Br)Br)C(c2ccccc2)NC(=O)N1CCCC(=O)O (configuration not stated),.,.,.,.,1.3
Cc1occc1C(=O)Nc1sc2c(c1C(N)=O)CCCCC2,27,58*,0.9,5,1.4
O=C1CCCc2oc3ccc(O)cc3c21,.,.,.,.,1.2
NC(=O)c1c(NC(=O)Cc2cccs2)sc2c1CCC2,25,51*,0.8,-7,1.1
COc1ccc(-n2c(SCC(=O)Nc3nc(C)cs3)nnc2-c2ccoc2C)cc1,.,.,.,.,2.2*
CCC1=C2CC[C@H]3C(=O)N(CC(=O)OC)C(=O)[C@H]3[C@H]2[C@@]2(C)C(=O)N(Cc3ccccc3)C(=O)N2C1=O,.,.,.,.,1.2
CN(C)c1ccc(C2=NOC(CN3C(=O)c4ccccc4S3(=O)=O)C2)cc1 (configuration not stated),60*,33,0.9,0,1.8
COC(=O)[C@@]1(Cc2ccc(F)cc2)[C@H]2c3cc(C(=O)N4CCCC4)n(CCc4c[nH]c5ccc(OC)cc45)c3C[C@H]2CN1C(=O)c1ccccc1,.,.,.,.,1.1
Cc1cc(C)cc(NC(=O)NC2CCN(CC(=O)Nc3c(C)cc(C)cc3C)CC2)c1,.,.,.,.,1.1
COc1ccccc1C(=O)Nc1ccc(S(=O)(=O)N2CCc3ccccc32)cc1,.,.,.,.,1
Cc1nc2c(C(=O)N3CCCCC3)cnn2c(C)c1Cc1ccccc1F,76*,42,0.9,-28,1.2
CCCc1cc2c(=O)c(-c3ccc4c(c3)OCCO4)coc2cc1OC(=O)c1ccco1,.,.,.,.,1.3
Cc1csc(NC(=O)CSc2nnc(-c3ccoc3C)o2)n1,61*,30,0.9,-3,1.3
SMILES,RORa activator,SF-1 act,TNAP act DEA,MMP13 inh,MT1-MMP txn act
Cc1nc(N)sc1-c1csc(Nc2ccccn2)n1,57*,31,0.9,12,1.4
CCn1c(SCC(=O)NCc2ccccc2)nnc1-c1c[nH]c2ccccc12,.,.,.,.,1.2
COC(=O)Nc1ccc(S(=O)(=O)N2CCCc3ccccc32)cc1,53*,37,1,5,0.7
COc1ccc(OCC(=O)Nc2cccc(-c3nc4ccccc4o3)c2)cc1,57*,44,1,4,1.4
C#CCN(Cc1ccccc1)C(=O)/C=C/c1ccccc1,.,.,.,.,1.2
O=C(NCc1ccc(F)cc1)c1cnc2sccn2c1=O,-10,1,0.9,-9,1.1
CCOc1ccc(NC(=O)c2ccccc2O)cc1,-8,-6,1,-6,0.9
COC(=O)[C@@]1(Cc2ccc(F)cc2)[C@H]2c3cc(C(=O)N4CCCC4)n(CCc4c[nH]c5cc(F)ccc45)c3C[C@H]2CN1C(=O)c1ccccc1,.,.,.,.,1.1
O=C(Nc1sc2c(c1C(=O)O)CCCCC2)c1ccco1,62*,57*,1,7,0.9

# Screening results as filed in PubChem BioAssay.
